From ChEMBL document CHEMBL1123863, “1-[[[5-(substituted phenyl)-2-oxazolyl]methylene]amino]-2,4- imidazolidinediones, a new class of skeletal muscle relaxants” (1987)

Assays:
[1] = test system: Mus musculus; assay: Highest tolerated dose (p.o.) in mice.; assay type: functional
Outline: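 Mice dosed orally with suspensions in 0.5% methylcellulose 4000 at 50, 200, 400 and 800 mg/kg. Muscle relaxation scored over a 2.0-h observation period on a 0 (none) to 4 (severe) scale. Acute toxicity followed for 72 h after dosing; highest tolerated oral dose given in mg/kg.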

[2] = test system: Rattus norvegicus; assay: Inhibition of gastrocnemius twitch tension after a cumulative dose of 36.6 mg/kg iv in rats.; assay type: functional; settings: for inhibition in vivo at 36.6 mg/kg: Rattus norvegicus, Gastrocnemius, iv
Outline: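 Pithed rat gastrocnemius preparation: adult male Charles River rats (385–400 g), ether anesthesia, tracheotomy, pithed, artificially respired, bilaterally vagotomized. Tubocurarine chloride 0.075 mg/kg iv given for neuromuscular blockade, isolating direct muscle action. Compounds in tetrahydro-2-furanmethanol or DMSO, given iv as sequential 0.83, 2.5, 8.3, 25 mg/kg doses. Percent twitch tension inhibition read after the cumulative dose.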

Row | Compound | HTD [1] [mg/kg] | inhibition in vivo at 36.6 mg/kg [2] [%] | Inhibition [2] [%]
1 | O=C1CN(/N=C/c2ccc(-c3ccc([N+](=O)[O-])cc3)o2)C(=O)[N-]1.[Na+] [DANTROLENE SODIUM] | >400 | -80 | 
2 | O=C1CN(/N=C/c2ncc(-c3ccc(Br)cc3)o2)C(=O)[N-]1.[Na+] [AZUMOLENE SODIUM] | 400 |  | -83
3 | O=C1CN(/N=C/c2ncc(-c3ccc(Cl)c(Cl)c3)o2)C(=O)[N-]1.[Na+] | >800 |  | -71
4 | O=C1CN(/N=C/c2ncc(-c3ccccc3[N+](=O)[O-])o2)C(=O)N1 | >800 | 0 | 
5 | O=C1CN(/N=C/c2ncc(-c3cccc(C(F)(F)F)c3)o2)C(=O)N1 | 400 |  | -56
6 | O=C1CN(/N=C/c2ncc(-c3ccc(Cl)c(Cl)c3)o2)C(=O)N1 | >800 |  | -82
7 | O=C1CN(/N=C/c2ncc(-c3ccccc3)o2)C(=O)N1 | >800 |  | -41
8 | Cc1ccc(-c2cnc(/C=N/N3CC(=O)[N-]C3=O)o2)cc1.[Na+] | >800 |  | -62
9 | O=C1CN(/N=C/c2ncc(-c3ccc(Br)cc3)o2)C(=O)N1 [AZUMOLENE] | >800 |  | -82
10 | O=C1CN(/N=C/c2ncc(-c3cccc(C(F)(F)F)c3)o2)C(=O)[N-]1.[Na+] | 50 |  | -69
11 | O=C1CN(/N=C/c2ncc(-c3ccc([N+](=O)[O-])cc3)o2)C(=O)[N-]1.[Na+] | >800 |  | -84
12 | O=C1CN(/N=C/c2ncc(-c3ccc(Cl)cc3)o2)C(=O)[N-]1.[Na+] | 400 |  | -81
13 | COc1ccc(-c2cnc(/C=N/N3CC(=O)[N-]C3=O)o2)cc1.[Na+] | >800 |  | -58
14 | O=C1CN(/N=C/c2ncc(-c3cccc(Cl)c3)o2)C(=O)[N-]1.[Na+] | 400 | -42 | 
15 | O=C1CN(/N=C/c2ncc(-c3ccccc3)o2)C(=O)[N-]1.[Na+] | 200 |  | -49
16 | COc1ccc(-c2cnc(/C=N/N3CC(=O)NC3=O)o2)cc1 | >800 |  | -47
17 | O=C1CN(/N=C/c2ncc(-c3ccc(Cl)cc3)o2)C(=O)N1 | >800 |  | -80
18 | O=C1CN(/N=C/c2ncc(-c3ccc(F)cc3)o2)C(=O)[N-]1.[Na+] | 400 |  | -75
19 | Cc1ccc(-c2cnc(/C=N/N3CC(=O)NC3=O)o2)cc1 | >800 |  | -65
20 | O=C1CN(/N=C/c2ncc(-c3ccc([N+](=O)[O-])cc3)o2)C(=O)N1 | >800 |  | -86
21 | O=C1CN(/N=C/c2ncc(-c3ccc(F)cc3)o2)C(=O)N1 | >800 |  | -70
